In ChEMBL document CHEMBL4387702, “Design and synthesis novel di-carbonyl analogs of curcumin (DACs) act as potent anti-inflammatory agents against LPS-induced acute lung injury (ALI)” (Eur J Med Chem, 2019):

Tests used:
Type in all cases: ADME, organism-based
Details in all cases: in vivo
[1] = AUC (0 to infinity) in Sprague-Dawley rat at 5 mg/kg, iv by UHPLC-MS/MS analysis; design: dose 5 mg/kg, route intravenous, time infinity
Outline: (§1)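 Male Sprague-Dawley rats (250 ± 20 g) fasted overnight with free access to water, n = 5 per route. Intravenous dose was 5 mg/kg; the intragastric dose is printed as 20 mg/kg in the methods and 50 mg/kg in the table. Tail blood was taken at 0.083, 0.25, 0.5, 1, 2, 4, 6, 9, 12 and 24 h. Samples were centrifuged (12000 rpm, 10 min), deproteinized with 2 volumes of acetonitrile, re-centrifuged and quantified by UHPLC-MS/MS.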

[2] = Tmax in Sprague-Dawley rat at 50 mg/kg, po by UHPLC-MS/MS analysis
Outline: (§2)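 Male SD rats (250 ± 20 g), fasted overnight with water ad libitum, dosed intravenously or intragastrically, n = 5. Tail blood taken at 0.083, 0.25, 0.5, 1, 2, 4, 6, 9, 12 and 24 h post-dose and centrifuged 12000 rpm, 10 min. Supernatant mixed with 2 volumes acetonitrile, vortexed and re-centrifuged. Drug measured by UHPLC-MS/MS; PK parameters derived from time-concentration data.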

[3] = Apparent clearance during terminal phase in Sprague-Dawley rat at 5 mg/kg, iv by UHPLC-MS/MS analysis; outline: as §1
[4] = Tmax in Sprague-Dawley rat at 5 mg/kg, iv by UHPLC-MS/MS analysis; outline: as §2
[5] = Apparent volume of distribution during terminal phase in Sprague-Dawley rat at 5 mg/kg, iv by UHPLC-MS/MS analysis; outline: as §1
[6] = Apparent volume of distribution during terminal phase in Sprague-Dawley rat at 50 mg/kg, po by UHPLC-MS/MS analysis; outline: as §1
[7] = Oral bioavailability in Sprague-Dawley rat at 50 mg/kg measured up to 24 hrs by LC-MS/MS analysis
Outline: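 The rat oral and intravenous plasma profiles (n = 5, tail sampling to 24 h, UHPLC-MS/MS) were used. Oral bioavailability was calculated as F = (AUC p.o × Dose i.v)/(AUC i.v × Dose p.o).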

Structure (SMILES): COc1cc(/C=C/C(=O)N2CCC/C(=C\c3cc(OC)c(OC)c(OC)c3)C2=O)ccc1OC(C)=O
- AUC [1]: 122.4 ng·h/mL
- Tmax [2]: 3.3 h
- CLz/F [3]: 404.4 L/h/kg
- Tmax [4]: 6 min
- Vz/F [5]: 59.5 L/kg
- Vz/F [6]: 827.1 L/kg
- bioavailability [7]: 26.6%
